Test results reported in ChEMBL document CHEMBL1130209, “A novel series of 2,5-substituted tryptamine derivatives as vascular 5HT1B/1D receptor antagonists” (J Med Chem, 1997).

What was measured:
[1] = biological target: T1, Adrenergic receptor alpha-2 (Rattus norvegicus, UniProt P22086+P19328+P22909); assay: Affinity pKi for Alpha-2 adrenergic receptor was measured in rat cortex homogenates.; assay type: tissue-based
T1 sequence (P22086 whole entry): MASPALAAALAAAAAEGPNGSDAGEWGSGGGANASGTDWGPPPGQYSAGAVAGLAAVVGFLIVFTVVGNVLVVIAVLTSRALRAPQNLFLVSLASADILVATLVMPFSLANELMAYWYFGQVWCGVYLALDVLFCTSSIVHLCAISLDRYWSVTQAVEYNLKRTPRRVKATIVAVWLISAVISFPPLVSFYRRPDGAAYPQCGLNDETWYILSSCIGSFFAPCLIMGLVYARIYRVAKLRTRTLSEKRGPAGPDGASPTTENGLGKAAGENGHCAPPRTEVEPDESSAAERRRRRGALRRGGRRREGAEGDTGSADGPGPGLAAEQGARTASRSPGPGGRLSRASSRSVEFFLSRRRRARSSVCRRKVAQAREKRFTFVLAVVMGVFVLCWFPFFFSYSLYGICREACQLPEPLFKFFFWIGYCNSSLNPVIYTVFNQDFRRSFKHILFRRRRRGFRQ
T1 sequence (P19328 whole entry): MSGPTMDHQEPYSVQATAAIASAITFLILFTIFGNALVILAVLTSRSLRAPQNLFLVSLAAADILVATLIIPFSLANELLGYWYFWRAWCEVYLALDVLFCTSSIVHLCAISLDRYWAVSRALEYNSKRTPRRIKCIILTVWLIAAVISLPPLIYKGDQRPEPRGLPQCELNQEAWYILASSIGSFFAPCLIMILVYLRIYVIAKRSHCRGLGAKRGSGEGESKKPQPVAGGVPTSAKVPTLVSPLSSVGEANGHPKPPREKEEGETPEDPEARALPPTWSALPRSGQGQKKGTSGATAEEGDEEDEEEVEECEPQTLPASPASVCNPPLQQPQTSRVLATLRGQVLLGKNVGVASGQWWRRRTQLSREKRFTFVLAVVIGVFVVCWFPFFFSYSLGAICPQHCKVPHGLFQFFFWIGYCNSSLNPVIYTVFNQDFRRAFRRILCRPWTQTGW
T1 sequence (P22909 whole entry): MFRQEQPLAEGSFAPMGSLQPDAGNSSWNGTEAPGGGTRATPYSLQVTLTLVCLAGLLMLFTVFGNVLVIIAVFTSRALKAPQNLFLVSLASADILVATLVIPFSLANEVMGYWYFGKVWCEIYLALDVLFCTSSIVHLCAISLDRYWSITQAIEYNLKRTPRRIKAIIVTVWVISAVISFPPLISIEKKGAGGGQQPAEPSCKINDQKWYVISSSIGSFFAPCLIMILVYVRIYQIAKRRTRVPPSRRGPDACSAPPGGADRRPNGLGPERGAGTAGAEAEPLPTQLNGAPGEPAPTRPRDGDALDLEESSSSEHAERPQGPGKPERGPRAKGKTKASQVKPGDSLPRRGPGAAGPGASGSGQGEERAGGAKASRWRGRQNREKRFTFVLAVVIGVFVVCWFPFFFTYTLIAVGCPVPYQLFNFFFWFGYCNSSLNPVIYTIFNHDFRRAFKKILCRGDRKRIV
Summary of the method: (§1)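 Competition binding with rat cortex homogenate: radioligand near its KD plus a wide range of test drug concentrations in duplicate, 30 min at 27 °C. Buffer 50 mM TRIS-HCl, 5 mM CaCl₂, 0.1% (w/v) ascorbate, 10 mM pargyline. Nonspecific binding defined with excess cold 5HT. Rapid filtration with ice-cold buffer wash, liquid scintillation count. pKi is the mean of at least three estimates.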

[2] = biological target: Adrenergic receptor beta (Rattus norvegicus, UniProt P18090+P10608+P26255); assay: Affinity pKi for Beta adrenergic receptor was measured in rat cortex homogenates; summary of the method: as §1
[3] = biological target: 5-hydroxytryptamine receptor 2B (Homo sapiens) (UniProt P41595); assay: The dissociation equilibrium constant (pKB=-log KB) of compound was determined against the vascular 5-hydroxytryptamine 2B receptor in the endothelium intact rabbit jugular vein.; settings: Oryctolagus cuniculus; target entry is the homologue from another species
[4] = biological target: Adrenergic receptor alpha-2 (Homo sapiens) (UniProt P08913+P18825+P18089); assay: The dissociation equilibrium constant (pKB=-log KB) of compound was determined against the Alpha-2 adrenergic receptor; assay type: protein assay; settings: Oryctolagus cuniculus
[5] = biological target: T2, 5-hydroxytryptamine receptor 2C (Rattus norvegicus, UniProt P08909); assay: Affinity pKi for 5-hydroxytryptamine 2C receptor was measured in rat cortex homogenates.; assay type: tissue-based; summary of the method: as §1
T2 sequence (P08909 whole entry): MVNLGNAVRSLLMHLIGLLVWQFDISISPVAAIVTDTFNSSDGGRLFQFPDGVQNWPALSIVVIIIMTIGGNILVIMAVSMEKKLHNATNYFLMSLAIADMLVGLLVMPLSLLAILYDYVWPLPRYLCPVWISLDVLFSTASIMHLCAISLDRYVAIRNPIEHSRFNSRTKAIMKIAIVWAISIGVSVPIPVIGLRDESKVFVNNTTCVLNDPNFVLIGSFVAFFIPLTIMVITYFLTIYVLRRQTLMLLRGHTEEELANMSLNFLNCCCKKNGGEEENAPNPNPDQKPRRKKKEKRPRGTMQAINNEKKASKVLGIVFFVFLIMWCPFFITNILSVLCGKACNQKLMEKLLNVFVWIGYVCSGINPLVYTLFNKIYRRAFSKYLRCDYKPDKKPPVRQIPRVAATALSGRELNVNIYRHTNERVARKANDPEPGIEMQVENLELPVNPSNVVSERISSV

[6] = biological target: 5-hydroxytryptamine receptor 2A (Rattus norvegicus, UniProt P14842); assay: Affinity pKi for 5-hydroxytryptamine 2A receptor was measured in rat cortex homogenates; assay type: tissue-based; summary of the method: as §1
[7] = biological target: Histamine H1 receptor (Homo sapiens) (UniProt P35367); assay: The dissociation equilibrium constant (pKB=-log KB) of compound was determined against the Histamine H1 receptor in the rabbit thoracic aorta; assay type: tissue-based; settings: Oryctolagus cuniculus, target entry is the homologue from another species
Chain of Histamine H1 receptor (Homo sapiens) (P35367 whole entry): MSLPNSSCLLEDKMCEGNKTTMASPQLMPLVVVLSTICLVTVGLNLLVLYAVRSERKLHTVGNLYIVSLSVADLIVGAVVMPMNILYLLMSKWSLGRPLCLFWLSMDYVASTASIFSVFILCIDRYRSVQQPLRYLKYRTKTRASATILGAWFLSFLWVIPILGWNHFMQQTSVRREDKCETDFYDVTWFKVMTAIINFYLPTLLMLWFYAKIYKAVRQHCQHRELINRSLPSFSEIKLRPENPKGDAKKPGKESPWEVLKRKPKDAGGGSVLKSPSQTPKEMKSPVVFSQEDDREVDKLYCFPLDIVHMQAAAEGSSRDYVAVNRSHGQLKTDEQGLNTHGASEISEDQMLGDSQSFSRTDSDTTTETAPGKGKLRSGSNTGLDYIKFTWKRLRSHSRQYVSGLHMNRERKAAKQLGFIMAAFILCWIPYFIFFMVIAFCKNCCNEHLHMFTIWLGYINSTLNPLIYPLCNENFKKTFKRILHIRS

Chain of 5-hydroxytryptamine receptor 2A (P14842 whole entry): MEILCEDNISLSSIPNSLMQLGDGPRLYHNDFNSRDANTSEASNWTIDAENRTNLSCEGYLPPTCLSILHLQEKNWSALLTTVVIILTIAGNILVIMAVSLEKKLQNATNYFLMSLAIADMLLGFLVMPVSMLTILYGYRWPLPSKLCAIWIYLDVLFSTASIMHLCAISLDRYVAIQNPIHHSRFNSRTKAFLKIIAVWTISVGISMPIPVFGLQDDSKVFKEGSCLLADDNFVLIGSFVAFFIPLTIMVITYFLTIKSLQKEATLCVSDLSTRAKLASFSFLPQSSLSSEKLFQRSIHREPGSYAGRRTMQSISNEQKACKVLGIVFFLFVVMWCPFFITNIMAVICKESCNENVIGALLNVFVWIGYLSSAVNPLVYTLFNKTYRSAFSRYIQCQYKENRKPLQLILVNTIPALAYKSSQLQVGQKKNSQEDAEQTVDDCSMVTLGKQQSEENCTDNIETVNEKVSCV
Chain of 5-hydroxytryptamine receptor 2B (Homo sapiens) (P41595 whole entry): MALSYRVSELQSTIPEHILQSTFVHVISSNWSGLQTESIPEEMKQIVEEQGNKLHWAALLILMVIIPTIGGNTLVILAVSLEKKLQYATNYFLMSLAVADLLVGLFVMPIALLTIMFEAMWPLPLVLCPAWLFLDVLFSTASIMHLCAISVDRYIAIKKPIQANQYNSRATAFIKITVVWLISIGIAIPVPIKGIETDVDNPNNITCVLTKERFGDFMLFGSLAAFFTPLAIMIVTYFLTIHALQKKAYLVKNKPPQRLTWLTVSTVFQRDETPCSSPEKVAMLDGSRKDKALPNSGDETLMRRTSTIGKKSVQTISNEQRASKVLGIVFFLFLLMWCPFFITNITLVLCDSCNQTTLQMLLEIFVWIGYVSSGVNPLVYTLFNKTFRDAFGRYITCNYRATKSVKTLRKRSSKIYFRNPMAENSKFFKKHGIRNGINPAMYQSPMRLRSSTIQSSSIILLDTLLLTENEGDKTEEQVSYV

Log Ki [1]: -5.25
Log Ki [2]: -4.34
pKB [3]: < 5
pKB [4]: < 5
Ki [5]: 5.5 µM
Ki [6]: 7.94 µM
pKB [7]: < 5
Structure (SMILES): CCOC(=O)c1[nH]c2ccc(CCN3C(=O)CNC3=O)cc2c1CCN(C)C
